According to PMC6044579 (ACS Omega, 2017):
Where two headings read alike, the source gives them in different places.

Columns and labels:
[1] = UV-vis absorption spectra; assay type: physicochemical; conditions: ethanol as the solvent
Method in brief: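 Absorption spectra taken in 1.0 cm quartz cells in anhydrous ethanol at room temperature. Ethanolic compound solution (25 μg mL–1 before dilution) made up in a 10 mL volumetric flask and equilibrated 2 min before measurement.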

A549 = test: MTT assay, A549 cancerous alveolar epithelial cells; assay type: cell-based, human; conditions: read-out: anticancer activity (IC50) A549
Method in brief: (§1)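 ATCC-sourced human cells kept at 37 °C, 5% CO2, humidified air. Cells treated with test compound at various concentrations for 96 h; DMSO as control, cisplatin as positive control. MTT (0.4 mg mL–1) added for a further 4 h, medium aspirated, formazan dissolved in DMSO, absorbance read at 490 nm. IC50 taken as the concentration giving 50% growth inhibition.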

SGC7901 = test: MTT assay, SGC7901 gastric carcinoma cells; assay type: cell-based, human; conditions: read-out: anticancer activity (IC50) SGC7901
Method in brief: as §1

HepG2 = test: MTT assay, HepG2 liver carcinoma cells; assay type: cell-based, human
Method in brief: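 HepG2 cells from ATCC, kept at 37 °C, 5% CO2, humidified air. Cells were exposed to the test compound at various concentrations, with DMSO as control, for 96 h. MTT (0.4 mg mL–1) was then added for 4 h. Medium was aspirated, formazan dissolved in DMSO, and absorbance read at 490 nm. IC50 was taken as the concentration giving 50% growth inhibition.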

[2] = Fluorescence spectra and quantum yield; assay type: physicochemical; conditions: for λem – λabs, Stokes shift / λem, emission wavelength / λex, best excitation wavelength / ε × Φ, fluorescent brightness: ethanol as the solvent; for Φ, quantum yield: ethanol, rhodamine as the reference
Method in brief: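 Emission spectra recorded with xenon lamp excitation in 1.0 cm quartz cells at room temperature, excitation and emission slits 5.0 nm. Ethanolic compound solution (25 μg mL–1 before dilution) diluted in a 10 mL flask with buffer solutions, pH set with dilute HCl or NaOH, then equilibrated 2 min. Quantum yield in anhydrous ethanol from integrated emission relative to rhodamine 6G standard (5.0 μg mL–1 in anhydrous ethanol).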

HT29 = test: MTT assay, HT29 colorectal cancer cells; assay type: cell-based, human; conditions: read-out: anticancer activity (IC50) HT29
Method in brief: as §1

MRC-5 = test: MTT assay, MRC-5 diploid fibroblasts; assay type: cell-based, human; conditions: read-out: anticancer activity (IC50) MRC-5
Method in brief: as §1

[3] = system: HepG2 liver carcinoma cells; test: Clonogenic assay for long-term anticancer activity; assay type: cell-based, human; conditions: HepG2, 18 h exposure, colonies counted after 10 days
Method in brief: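 HepG2 cells seeded at 2 × 10^5 per well and attached overnight, then exposed 18 h to test compound at 0.01, 0.1, 1 or 10 μM, with vehicle alone as control. Replated at 700 cells/well in triplicate and grown 10 days at 37 °C, 5% CO2. Washed in ice-cold PBS, fixed in cold methanol 20 min, stained with 0.5% methylene blue 30 min; colonies of >50 cells counted. IC50 estimated from mean treated/untreated colony ratio.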

Cyclic voltammetry = assay type: physicochemical; conditions: anhydrous ethanol, 1.0 × 10^–4 M, Fc/Fc^+ internal standard
Method in brief: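 Three-electrode cell: Pt foil working electrode, Pt wire counter electrode, Ag/AgCl reference. Fc/Fc+ couple served as internal standard.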

[4] = Homo sapiens, HepG2, 96 h, read-out: anticancer activity (IC50) HepG2, MTT assay, liver carcinoma cells, 96 h incubation
[5] = read-out: anticancer activity (IC50) HepG2, MTT assay, liver carcinoma cells, 96 h incubation

Structure (SMILES)	λabs, maximal absorption wavelength [1]	IC50 (A549; Homo sapiens, A549, 96 h)	IC50 (SGC7901; Homo sapiens, SGC-7901, 96 h)	IC50 (HepG2; [4])	λem – λabs, Stokes shift [2]	λem, emission wavelength [2]	λex, best excitation wavelength [2]	Φ, quantum yield [2]	IC50 (HT29; Homo sapiens, HT-29, 96 h)	ε, absorption coefficient [1]	IC50 (MRC-5; Homo sapiens, MRC5, 96 h)	ε × Φ, fluorescent brightness [2]	IC50, colony-forming ratio [3]	first onset of reduction (Cyclic voltammetry)	reversible reduction wave (Cyclic voltammetry)	IC50 (HepG2; [5])	IC50 (HT29; MTT assay, colorectal cancer cells, 96 h incubation)	IC50 (A549; MTT assay, cancerous alveolar epithelial cells, 96 h incubation)	IC50 (SGC7901; MTT assay, gastric carcinoma cells, 96 h incubation)	IC50 (MRC-5; MTT assay, diploid fibroblasts (normal cells), 96 h incubation)
COc1ccc(C(=O)C2=C3NCCCN3C3Oc4ccc(F)cc4C(=O)C3=C2)cc1 (centres unmarked) [3ac, 9-Fluoro-5-(4-methoxybenzoyl)-2,3,4,12a-tetrahydro-1H,7H-chromeno[3′,2′:5,6]pyrido-[1,2-a]pyrimidin-7-one]	440.5 nm	> 100 µM	> 100 µM	> 100 µM	79.0 nm	519.5 nm	464.0 nm	0.476												
COc1ccc(C(=O)C2=C3NCCCN3C3Oc4ccc(Cl)cc4C(=O)C3=C2)cc1 (centres unmarked) [3ad, 9-Chloro-5-(4-methoxybenzoyl)-2,3,4,12a-tetrahydro-1H,7H-chromeno[3′,2′:5,6]pyrido-[1,2-a]pyrimidin-7-one]	440.0 nm	34.3 µM	18.7 µM	30.9 µM	80.0 nm	520.0 nm	449.0 nm	0.464	26.9 µM	50.07 mL mg^–1 cm^–1	34.9 µM	23.23 mL mg^–1 cm^–1								
COc1ccc(C(=O)C2=C3NCCCN3C3Oc4ccc(Br)cc4C(=O)C3=C2)cc1 (centres unmarked) [3ae, 9-Bromo-5-(4-methoxybenzoyl)-2,3,4,12a-tetrahydro-1H,7H-chromeno[3′,2′:5,6]pyrido-[1,2-a]pyrimidin-7-one]	441.5 nm	27.5 µM	17.8 µM	15.4 µM	79.0 nm	520.5 nm	466.0 nm	0.428	18.8 µM	23.56 mL mg^–1 cm^–1	31.3 µM	10.08 mL mg^–1 cm^–1								
COc1ccc(C(=O)C2=C3NCCCCN3C3Oc4ccc(F)cc4C(=O)C3=C2)cc1 (centres unmarked) [3fc, 10-Fluoro-6-(4-methoxybenzoyl)-1,2,3,4,5,13a-hexahydro-8H-chromeno[3′,2′:5,6]pyrido-[1,2-a][1,3]diazepin-8-one]	442.0 nm	39.6 µM	26.7 µM	18.9 µM	83.5 nm	525.5 nm	461.0 nm	0.671	29.8 µM	111.53 mL mg^–1 cm^–1	48 µM	74.72 mL mg^–1 cm^–1								
COc1ccc(C(=O)C2=C3NCCCCN3C3Oc4ccc(Cl)cc4C(=O)C3=C2)cc1 (centres unmarked) [3fd, 10-Chloro-6-(4-methoxybenzoyl)-1,2,3,4,5,13a-hexahydro-8H-chromeno[3′,2′:5,6]pyrido-[1,2-a][1,3]diazepin-8-one]	443.0 nm	33.5 µM	14.8 µM	11.2 µM	83.0 nm	526.0 nm	470.0 nm	0.663	26.8 µM	81.07 mL mg^–1 cm^–1	33.1 µM	53.75 mL mg^–1 cm^–1	5.99 µM	−1.04 V	−1.19 V					
COc1ccc(C(=O)C2=C3NCCCCN3C3Oc4ccc(Br)cc4C(=O)C3=C2)cc1 (centres unmarked) [3fe, 10-Bromo-6-(4-methoxybenzoyl)-1,2,3,4,5,13a-hexahydro-8H-chromeno[3′,2′:5,6]pyrido-[1,2-a][1,3]diazepin-8-one]	443.5 nm	27.5 µM	13.5 µM	< 10 µM	82.5 nm	526.0 nm	470.0 nm	0.329	13.3 µM	113.48 mL mg^–1 cm^–1	34.8 µM	37.33 mL mg^–1 cm^–1				9.5 µM				
N.N.[Cl][Pt][Cl] [DDP, Cisplatin, reference compound]																3 µM	14.3 µM	8.4 µM	2.3 µM	8.2 µM
